Our source for the MIC, fold change (FC) and kcat/Km values is ChEMBL document CHEMBL1629686, “Substrate selectivity and a novel role in inhibitor discrimination by residue 237 in the KPC-2 beta-lactamase” (Antimicrob Agents Chemother, 2010).

Converted amounts (≈) assume the structure as drawn.

In assay [1] the test system is Escherichia coli. As to the kind of experiment: Antimicrobial activity against Escherichia coli DH10B harboring beta-lactamase KPC-2 T237M mutant by agar dilution method in presence of beta-lactamase inhibitor Tazobactam. The class given is functional. Conditions: K-12 DH10B. In a few lines:
(§1)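 LB agar dilution MICs by CLSI criteria, inoculated with a Steers replicator. […] Strains were E. coli DH10B with or without pBC SK(+) carrying wild-type blaKPC-2 or a position 237 variant.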

For assay [2], the system named is Escherichia coli. As to the kind of experiment: Antimicrobial activity against Escherichia coli DH10B harboring beta-lactamase KPC-2 T237E mutant by agar dilution method in presence of beta-lactamase inhibitor Tazobactam. It is filed as functional. Conditions: K-12 DH10B. Put shortly:
as §1

The test system of assay [3] is Klebsiella pneumoniae. As to the kind of experiment: Selectivity index, Ratio of Kcat/Km for Klebsiella pneumoniae 1534 beta-lactamase KPC-2 T237S mutant to ratio of Kcat/Km for Klebsiella pneumoniae 1534 beta-lactamase KPC-2 by spectrophotometric analysis. Put shortly:
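Kinetics used purified enzymes in 10 mM PBS, pH 7.4, room temperature, with 10 nM enzyme and substrate in excess. Km and Vmax came from a Michaelis-Menten fit. kcat/Km of the variant was compared with wild type as ΔΔG = −RT ln of the kcat/Km ratio.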

Assay [4] deals with Escherichia coli. As to the kind of experiment: Antimicrobial activity against Escherichia coli DH10B harboring beta-lactamase KPC-2 T237G mutant by agar dilution method in presence of beta-lactamase inhibitor Tazobactam. The settings on record: K-12 DH10B. The class given is functional. In a few lines:
as §1

For assay [5], the system named is Klebsiella pneumoniae. As to the kind of experiment: Ratio of Kcat/Km for Klebsiella pneumoniae 1534 beta-lactamase KPC-2 T237S mutant by spectrophotometric analysis. Put shortly:
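Purified KPC-2 variant enzymes (periplasmic lysate from E. coli, preparative isoelectric focusing). Hydrolysis followed by diode-array spectrophotometry in 10 mM PBS, pH 7.4, room temperature. Enzyme at 10 nM with substrate in molar excess for pseudo-first-order conditions. Vmax and Km came from a nonlinear least-squares Michaelis-Menten fit.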

For assay [6], the system named is Escherichia coli. As to the kind of experiment: Antimicrobial activity against Escherichia coli DH10B harboring beta-lactamase KPC-2 T237C mutant by agar dilution method in presence of beta-lactamase inhibitor Tazobactam. Conditions: K-12 DH10B. It is filed as functional. In a few lines:
as §1

Assay [7] deals with Escherichia coli. As to the kind of experiment: Antimicrobial activity against Escherichia coli DH10B harboring beta-lactamase KPC-2 T237A mutant by agar dilution method in presence of beta-lactamase inhibitor Sulbactam. The class given is functional. Conditions: K-12 DH10B. In a few lines: (§2)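 LB agar dilution MICs by CLSI criteria, applied with a Steers replicator. […] Hosts were E. coli DH10B carrying pBC SK(+) with wild-type blaKPC-2 or a position 237 variant.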

In assay [8] the test system is Escherichia coli. As to the kind of experiment: Antimicrobial activity against Escherichia coli DH10B harboring beta-lactamase KPC-2 T237S mutant by agar dilution method in presence of beta-lactamase inhibitor Sulbactam. It is filed as functional. The settings on record: K-12 DH10B. In a few lines: as §2
Assay [9] deals with Escherichia coli. As to the kind of experiment: Antimicrobial activity against Escherichia coli DH10B harboring plasmid […] by agar dilution method in presence of beta-lactamase inhibitor clavulanic acid. The class given is functional. The settings on record: K-12 DH10B. In a few lines:
(§3)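 LB agar dilution MICs per CLSI criteria, inoculated with a Steers replicator. […] Strains: E. coli DH10B alone, DH10B carrying empty pBC SK(+), or DH10B carrying pBC SK(+)-blaKPC-2 position 237 variants made by site-saturation mutagenesis and confirmed by sequencing. Plasmid selection used 20 mg/liter chloramphenicol.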

Assay [10] has as its system Escherichia coli. As to the kind of experiment: Antimicrobial activity against Escherichia coli DH10B harboring beta-lactamase KPC-2 T237Q mutant by agar dilution method in presence of beta-lactamase inhibitor Sulbactam. It is filed as functional. Conditions: K-12 DH10B. In a few lines: as §2
The subject of assay [11] is Escherichia coli. The experiment in a line: Antimicrobial activity against Escherichia coli DH10B harboring beta-lactamase KPC-2 T237L mutant by agar dilution method in presence of beta-lactamase inhibitor Sulbactam. The class given is functional. The settings on record: K-12 DH10B. Put shortly: as §2
The subject of assay [12] is Escherichia coli. The experiment in a line: Antimicrobial activity against Escherichia coli DH10B harboring plasmid pBC SK(+) carrying wild type beta-lactamase KPC-2 by agar dilution method in presence of beta-lactamase inhibitor clavulanic acid. The settings on record: K-12 DH10B. The class given is functional. In a few lines: as §2
Assay [13] relates to Escherichia coli. The experiment in a line: Antimicrobial activity against Escherichia coli DH10B harboring beta-lactamase KPC-2 T237C mutant by agar dilution method in presence of beta-lactamase inhibitor Sulbactam. It is filed as functional. Conditions: K-12 DH10B. Put shortly: as §3
In assay [14] the test system is Escherichia coli. As to the kind of experiment: Antimicrobial activity against Escherichia coli DH10B harboring beta-lactamase KPC-2 T237A mutant by agar dilution method in presence of beta-lactamase inhibitor clavulanic acid. The class given is functional. Conditions: K-12 DH10B. Put shortly:
as §2

Assay [15] deals with Escherichia coli. As to the kind of experiment: Antimicrobial activity against Escherichia coli DH10B harboring beta-lactamase KPC-2 T237P mutant by agar dilution method in presence of beta-lactamase inhibitor Sulbactam. The class given is functional. The settings on record: K-12 DH10B. In a few lines: as §3
Assay [16] deals with Escherichia coli. The experiment in a line: Antimicrobial activity against Escherichia coli DH10B harboring beta-lactamase KPC-2 T237C mutant by agar dilution method in presence of beta-lactamase inhibitor clavulanic acid. The class given is functional. The settings on record: K-12 DH10B. In a few lines: as §3
Assay [17] relates to Escherichia coli. The experiment in a line: Antimicrobial activity against Escherichia coli DH10B by agar dilution method in presence of beta-lactamase inhibitor clavulanic acid. Conditions: K-12 DH10B. The class given is functional. In a few lines:
as §3

Assay [18] deals with Escherichia coli. As to the kind of experiment: Antimicrobial activity against Escherichia coli DH10B harboring beta-lactamase KPC-2 T237Y mutant by agar dilution method in presence of beta-lactamase inhibitor Sulbactam. It is filed as functional. Conditions: K-12 DH10B. In a few lines:
as §2

Assay [19] has as its system Escherichia coli. As to the kind of experiment: Antimicrobial activity against Escherichia coli DH10B harboring plasmid […] by agar dilution method in presence of beta-lactamase inhibitor Sulbactam. The class given is functional. Conditions: K-12 DH10B. Put shortly:
as §3

Assay [20] has as its system Klebsiella pneumoniae. As to the kind of experiment: microbe, parasite or virus in culture. The settings on record: 1534.
Assay [21] deals with Escherichia coli. As to the kind of experiment: Antimicrobial activity against Escherichia coli DH10B harboring beta-lactamase KPC-2 T237P mutant by agar dilution method in presence of beta-lactamase inhibitor clavulanic acid. The settings on record: K-12 DH10B. The class given is functional. Put shortly:
as §3

Assay [22] deals with Escherichia coli. The experiment in a line: Antimicrobial activity against Escherichia coli DH10B harboring beta-lactamase KPC-2 T237M mutant by agar dilution method in presence of beta-lactamase inhibitor Sulbactam. The class given is functional. Conditions: K-12 DH10B. In a few lines:
as §2

Assay [23] relates to Escherichia coli. As to the kind of experiment: Antimicrobial activity against Escherichia coli DH10B by agar dilution method in presence of beta-lactamase inhibitor Sulbactam. The class given is functional. Conditions: K-12 DH10B. Put shortly: as §3
Assay [24] deals with Escherichia coli. The experiment in a line: Antimicrobial activity against Escherichia coli DH10B harboring beta-lactamase KPC-2 T237V mutant by agar dilution method in presence of beta-lactamase inhibitor clavulanic acid. The class given is functional. Conditions: K-12 DH10B. Put shortly:
as §2

The test system of assay [25] is Escherichia coli. As to the kind of experiment: Antimicrobial activity against Escherichia coli DH10B harboring beta-lactamase KPC-2 T237I mutant by agar dilution method in presence of beta-lactamase inhibitor Sulbactam. It is filed as functional. Conditions: K-12 DH10B. In a few lines:
as §2

The subject of assay [26] is Escherichia coli. The experiment in a line: Antimicrobial activity against Escherichia coli DH10B harboring beta-lactamase KPC-2 T237K mutant by agar dilution method in presence of beta-lactamase inhibitor clavulanic acid. Conditions: K-12 DH10B. The class given is functional. In a few lines:
as §3

The test system of assay [27] is Escherichia coli. As to the kind of experiment: Antimicrobial activity against Escherichia coli DH10B harboring beta-lactamase KPC-2 T237V mutant by agar dilution method in presence of beta-lactamase inhibitor Sulbactam. It is filed as functional. The settings on record: K-12 DH10B. Put shortly: as §2

`CCN1CCN(C(=O)N[C@@H](C(=O)N[C@@H]2C(=O)N3[C@@H]2SC(C)(C)[C@@H]3C(=O)O)c2ccccc2)C(=O)C1=O` [PIPERACILLIN]: the MIC was found to be 2 µg/mL with Escherichia coli [1], 0.5 µg/mL in the assay with Escherichia coli [2], 1 µg/mL in the assay on Escherichia coli [4] and 0.5 µg/mL in the assay with Escherichia coli [6]. Besides, the fold change (FC) in the assay with Klebsiella pneumoniae [3] amounted to 2.7. Further, the kcat/Km in the assay with Klebsiella pneumoniae [5] came to 7e+06 M⁻¹ s⁻¹.

For `CC1(C)S[C@@H]2[C@H](NC(=O)[C@H](N)c3ccccc3)C(=O)N2[C@H]1C(=O)O` [AMPICILLIN], the MIC in the assay with Escherichia coli [7] worked out at 64 µg/mL; in the assay on Escherichia coli [8] it was 128 µg/mL; in the assay on Escherichia coli [9], 1 µg/mL; in the assay with Escherichia coli [10], 64 µg/mL; with Escherichia coli [11], 16 µg/mL; in the assay with Escherichia coli [12] it was 4 µg/mL. For the same compound, the MIC in the assay with Escherichia coli [13] was 1 µg/mL; with Escherichia coli [14] it was 8 µg/mL; in the assay with Escherichia coli [15], 1 µg/mL; with Escherichia coli [16] it was 1 µg/mL; in the assay with Escherichia coli [17], 1 µg/mL; with Escherichia coli [18], 8 µg/mL. The MIC was found to be 1 µg/mL with Escherichia coli [19]; 32 µg/mL (≈ 91.6 µM) in the assay on Klebsiella pneumoniae [20]; 1 µg/mL in the assay with Escherichia coli [21]; 16 µg/mL in the assay on Escherichia coli [22]; 1 µg/mL in the assay with Escherichia coli [23]; 8 µg/mL in the assay on Escherichia coli [24]. Also, the MIC with Escherichia coli [25] came out at 16 µg/mL; with Escherichia coli [26], 1 µg/mL; in the assay with Escherichia coli [27], 32 µg/mL.
